Data as given in ChEMBL document CHEMBL2062460, “Disubstituted thiourea derivatives and their activity on CNS: synthesis and biological evaluation” (Eur J Med Chem, 2012).
In brackets after ≈: the same amount, converted by molar mass. Activity calls are given as the source filed them. The calls are words filed in the database; no cut-off is given here.

test system: Enterococcus hirae; test: Antibacterial activity against Enterococcus hirae ATCC 10541 after 18 hrs by twofold serial agar dilution technique; assay type: functional; details: ATCC 10541, 18 h

Compound | MIC
S=C(Nc1ccc(I)cc1)Nc1nc[nH]n1 | 400 µg/mL (≈ 1160 µM)
Fc1ccccc1NC(=S)Nc1nc[nH]n1 | 400 µg/mL (≈ 1690 µM)

test system: Staphylococcus aureus; test: Antibacterial activity against methicillin-susceptible Staphylococcus aureus clinical isolate 372/09 after 18 hrs by twofold serial agar dilution technique; assay type: functional; details: clinical isolate 372/09, 18 h
Outline: (§1)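 Clinical isolates came from patients in Warsaw Medical University Hospitals and were classed as methicillin-susceptible or -resistant. MIC was determined by twofold serial agar dilution on Mueller–Hinton II agar (CLSI), 3.125–400 µg/mL in agar, with compounds in methanol or DMSO. Inoculum was 10^4 CFU/mL and plates were read after 18 h at 35 °C.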

Compound | MIC
S=C(Nc1ccc(I)cc1)Nc1nc[nH]n1 | 25 µg/mL (≈ 72.4 µM)
Fc1ccccc1NC(=S)Nc1nc[nH]n1 | > 400 µg/mL

test system: Staphylococcus aureus; test: Antibacterial activity against methicillin-susceptible Staphylococcus aureus clinical isolate 267/08 after 18 hrs by twofold serial agar dilution technique; assay type: functional; details: clinical isolate 267/08, 18 h; outline: as §1

Compound | MIC
S=C(Nc1ccc(I)cc1)Nc1nc[nH]n1 | 25 µg/mL (≈ 72.4 µM)
Fc1ccccc1NC(=S)Nc1nc[nH]n1 | > 400 µg/mL

test system: Staphylococcus epidermidis; test: Antibacterial activity against Staphylococcus epidermidis ATCC 12228 after 18 hrs by twofold serial agar dilution technique; assay type: functional; details: ATCC 12228, 18 h
Outline: (§2)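 Twofold serial agar dilution on Mueller–Hinton II agar, following CLSI guidelines. Compounds were dissolved in methanol or DMSO and tested at final agar concentrations of 3.125–400 µg/mL. Final inoculum was 10^4 CFU/mL.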

Compound | MIC
S=C(Nc1ccc(I)cc1)Nc1nc[nH]n1 | 25 µg/mL (≈ 72.4 µM)
Fc1ccccc1NC(=S)Nc1nc[nH]n1 | 200 µg/mL (≈ 843 µM)

test system: Staphylococcus aureus; test: Antibacterial activity against Staphylococcus aureus ATCC 29213 at 400 ug/disc after 18 hrs by disc diffusion method; assay type: functional; details: ATCC 29213, 18 h, read-out: DIZ
Outline: (§3)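 Disc diffusion per CLSI on Mueller–Hinton II agar; 9 mm paper discs loaded from methanol or DMSO solutions to 400 µg per disc, dried; growth inhibition zone diameter read after 18 h at 35 °C.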

Compound | zone of inhibition at 400 µg/disc
S=C(Nc1ccc(I)cc1)Nc1nc[nH]n1 | 13 mm
Fc1ccccc1NC(=S)Nc1nc[nH]n1 | 12 mm

test system: Staphylococcus aureus; test: Antibacterial activity against Staphylococcus aureus NCTC 4163 at 400 ug/disc after 18 hrs by disc diffusion method; assay type: functional; details: NCTC 4163, 18 h, read-out: DIZ; outline: as §3

Compound | zone of inhibition at 400 µg/disc
S=C(Nc1ccc(I)cc1)Nc1nc[nH]n1 | 12 mm
Fc1ccccc1NC(=S)Nc1nc[nH]n1 | 12 mm

test system: Staphylococcus aureus; test: Antibacterial activity against methicillin-resistant Staphylococcus aureus clinical isolate 329/08 after 18 hrs by twofold serial agar dilution technique; assay type: functional; details: clinical isolate 329/08, 18 h; outline: as §1

Compound | MIC
S=C(Nc1ccc(I)cc1)Nc1nc[nH]n1 | 25 µg/mL (≈ 72.4 µM)
Fc1ccccc1NC(=S)Nc1nc[nH]n1 | > 400 µg/mL

test system: Human immunodeficiency virus 1; test: Antiviral activity against HIV1 infected in human MT4 cells assessed as virus-induced cytopathogenicity after 4 days by MTT assay; assay type: functional, organism-based; details: Human immunodeficiency virus 1, MT4, 96 h

Compound | EC50
S=C(Nc1ccc(I)cc1)Nc1nc[nH]n1 | > 46 µM

test system: Staphylococcus aureus; test: Antibacterial activity against methicillin-resistant Staphylococcus aureus clinical isolate 357/09 after 18 hrs by twofold serial agar dilution technique; assay type: functional; details: clinical isolate 357/09, 18 h; outline: as §1

Compound | MIC
S=C(Nc1ccc(I)cc1)Nc1nc[nH]n1 | 50 µg/mL (≈ 145 µM)
Fc1ccccc1NC(=S)Nc1nc[nH]n1 | > 400 µg/mL

test system: Staphylococcus aureus; test: Antibacterial activity against methicillin-susceptible Staphylococcus aureus clinical isolate 268/08 after 18 hrs by twofold serial agar dilution technique; assay type: functional; details: clinical isolate 268/08, 18 h; outline: as §1

Compound | MIC
S=C(Nc1ccc(I)cc1)Nc1nc[nH]n1 | 25 µg/mL (≈ 72.4 µM)
Fc1ccccc1NC(=S)Nc1nc[nH]n1 | > 400 µg/mL

test system: Micrococcus luteus; test: Antibacterial activity against Micrococcus luteus ATCC 9341 at 400 ug/disc after 18 hrs by disc diffusion method; assay type: functional; details: ATCC 9341, 18 h, read-out: DIZ; outline: as §3

Compound | zone of inhibition at 400 µg/disc
S=C(Nc1ccc(I)cc1)Nc1nc[nH]n1 | 13 mm
Fc1ccccc1NC(=S)Nc1nc[nH]n1 | 24 mm

test system: Staphylococcus aureus; test: Antibacterial activity against Staphylococcus aureus ATCC 6538 after 18 hrs by twofold serial agar dilution technique; assay type: functional; details: ATCC 6538, 18 h; outline: as §2

Compound | MIC
S=C(Nc1ccc(I)cc1)Nc1nc[nH]n1 | 25 µg/mL (≈ 72.4 µM)
Fc1ccccc1NC(=S)Nc1nc[nH]n1 | 200 µg/mL (≈ 843 µM)

test system: Candida albicans; test: Antifungal activity against Candida albicans ATCC 10231 at 400 ug/disc after 18 hrs by disc diffusion method; assay type: functional, organism-based; details: not given
Outline: (§4)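 Yeasts tested by disc diffusion (CLSI) on RPMI agar with 2% glucose; 9 mm paper discs bearing 400 µg compound from methanol or DMSO solution; inhibition zone diameter read after 18 h at 35 °C.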

Compound | diameter of the inhibition zone (DIZ)
S=C(Nc1ccc(I)cc1)Nc1nc[nH]n1 | inactive
Fc1ccccc1NC(=S)Nc1nc[nH]n1 | inactive

test system: Bacillus subtilis; test: Antibacterial activity against Bacillus subtilis ATCC 6633 after 18 hrs by twofold serial agar dilution technique; assay type: functional; details: ATCC 6633, 18 h

Compound | MIC
S=C(Nc1ccc(I)cc1)Nc1nc[nH]n1 | 12.5 µg/mL (≈ 36.2 µM)
Fc1ccccc1NC(=S)Nc1nc[nH]n1 | 100 µg/mL (≈ 421 µM)

test system: Pseudomonas aeruginosa; test: Antibacterial activity against Pseudomonas aeruginosa ATCC 27853 at 400 ug/disc after 18 hrs by disc diffusion method; assay type: functional, organism-based; details: not given; outline: as §3

Compound | diameter of the inhibition zone (DIZ)
S=C(Nc1ccc(I)cc1)Nc1nc[nH]n1 | inactive
Fc1ccccc1NC(=S)Nc1nc[nH]n1 | inactive

test system: Staphylococcus epidermidis; test: Antibacterial activity against methicillin-resistant Staphylococcus epidermidis clinical isolate 340/09 after 18 hrs by twofold serial agar dilution technique; assay type: functional; details: clinical isolate 340/09, 18 h; outline: as §1

Compound | MIC
S=C(Nc1ccc(I)cc1)Nc1nc[nH]n1 | 25 µg/mL (≈ 72.4 µM)

test system: Staphylococcus aureus; test: Antibacterial activity against Staphylococcus aureus ATCC 25923 after 18 hrs by twofold serial agar dilution technique; assay type: functional; details: ATCC 25923, 18 h; outline: as §2

Compound | MIC
S=C(Nc1ccc(I)cc1)Nc1nc[nH]n1 | 25 µg/mL (≈ 72.4 µM)
Fc1ccccc1NC(=S)Nc1nc[nH]n1 | 200 µg/mL (≈ 843 µM)

test system: Staphylococcus aureus; test: Antibacterial activity against methicillin-susceptible Staphylococcus aureus clinical isolate 269/08 after 18 hrs by twofold serial agar dilution technique; assay type: functional; details: clinical isolate 269/08, 18 h; outline: as §1

Compound | MIC
S=C(Nc1ccc(I)cc1)Nc1nc[nH]n1 | 25 µg/mL (≈ 72.4 µM)
Fc1ccccc1NC(=S)Nc1nc[nH]n1 | > 400 µg/mL

test system: Staphylococcus aureus; test: Antibacterial activity against methicillin-susceptible Staphylococcus aureus clinical isolate 256/08 after 18 hrs by twofold serial agar dilution technique; assay type: functional; details: clinical isolate 256/08, 18 h; outline: as §1

Compound | MIC
S=C(Nc1ccc(I)cc1)Nc1nc[nH]n1 | 25 µg/mL (≈ 72.4 µM)
Fc1ccccc1NC(=S)Nc1nc[nH]n1 | > 400 µg/mL

test system: Staphylococcus epidermidis; test: Antibacterial activity against Staphylococcus epidermidis ATCC 12228 at 400 ug/disc after 18 hrs by disc diffusion method; assay type: functional; details: not given; outline: as §3

Compound | diameter of the inhibition zone (DIZ)
S=C(Nc1ccc(I)cc1)Nc1nc[nH]n1 | inactive

same assay, conditions: ATCC 12228, 18 h, read-out: DIZ

Compound | zone of inhibition at 400 µg/disc
Fc1ccccc1NC(=S)Nc1nc[nH]n1 | 11 mm

test system: Escherichia coli; test: Antibacterial activity against Escherichia coli NCTC 8196 at 400 ug/disc after 18 hrs by disc diffusion method; assay type: functional, organism-based; details: not given; outline: as §3

Compound | diameter of the inhibition zone (DIZ)
S=C(Nc1ccc(I)cc1)Nc1nc[nH]n1 | inactive
Fc1ccccc1NC(=S)Nc1nc[nH]n1 | inactive

test system: Micrococcus luteus; test: Antibacterial activity against Micrococcus luteus ATCC 10240 after 18 hrs by twofold serial agar dilution technique; assay type: functional; details: ATCC 10240, 18 h

Compound | MIC
S=C(Nc1ccc(I)cc1)Nc1nc[nH]n1 | 12.5 µg/mL (≈ 36.2 µM)
Fc1ccccc1NC(=S)Nc1nc[nH]n1 | 100 µg/mL (≈ 421 µM)

test system: Staphylococcus epidermidis; test: Antibacterial activity against methicillin-resistant Staphylococcus epidermidis clinical isolate 317/08 after 18 hrs by twofold serial agar dilution technique; assay type: functional; details: clinical isolate 317/08, 18 h; outline: as §1

Compound | MIC
S=C(Nc1ccc(I)cc1)Nc1nc[nH]n1 | 50 µg/mL (≈ 145 µM)

test system: Candida albicans; test: Antifungal activity against Candida albicans ATCC 90028 at 400 ug/disc after 18 hrs by disc diffusion method; assay type: functional, organism-based; details: not given; outline: as §4

Compound | diameter of the inhibition zone (DIZ)
S=C(Nc1ccc(I)cc1)Nc1nc[nH]n1 | inactive
Fc1ccccc1NC(=S)Nc1nc[nH]n1 | inactive

test system: Staphylococcus epidermidis; test: Antibacterial activity against methicillin-resistant Staphylococcus epidermidis clinical isolate 343/09 after 18 hrs by twofold serial agar dilution technique; assay type: functional; details: clinical isolate 343/09, 18 h; outline: as §1

Compound | MIC
S=C(Nc1ccc(I)cc1)Nc1nc[nH]n1 | 50 µg/mL (≈ 145 µM)

test system: Pseudomonas aeruginosa; test: Antibacterial activity against Pseudomonas aeruginosa ATCC 15442 at 400 ug/disc after 18 hrs by disc diffusion method; assay type: functional, organism-based; details: not given; outline: as §3

Compound | diameter of the inhibition zone (DIZ)
S=C(Nc1ccc(I)cc1)Nc1nc[nH]n1 | inactive
Fc1ccccc1NC(=S)Nc1nc[nH]n1 | inactive
